Reference: ChEMBL document CHEMBL5329156, “Discovery and development of novel substituted monohydrazides as potent antifungal agents” (RSC Med Chem, 2023)
Converted amounts (≈) assume the structure as drawn. The source made the active and inactive calls. The calls are words filed in the database; no cut-off is given here.

Legend:
[1] = tested on: Candida albicans; assay: Antibiofilm activity against Candida albicans ATCC 10231 assessed as reduction in biofilm production at 1.96 to 3.9 microg/ml by biofilm formation assay; assay type: functional, organism-based; settings: dose 1.96-3.9 µg/ml
[2] = tested on: Aspergillus nidulans; assay: Antifungal activity against Aspergillus nidulans ATCC 38163 assessed as fungal growth inhibition by double dilution method; assay type: functional
[3] = tested on: Pichia kudriavzevii; assay: Antifungal activity against Pichia kudriavzevii ATCC 6258 assessed as fungal growth inhibition by double dilution method; assay type: functional
How it was run: (§1)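 Broth microdilution after CLSI M27-A3/M38-A2 with minor changes. Single colony grown overnight in YPD at 35 °C, 200 rpm. Compound final range 0.06-31.3 µg/mL; incubated 48 h at 35 °C.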

[4] = tested on: Clavispora lusitaniae; assay: Antifungal activity against Clavispora lusitaniae AR Bank # 398 assessed as fungal growth inhibition by double dilution method; assay type: functional; how it was run: as §1
[5] = tested on: [Candida] auris; assay: Antifungal activity against Candida auris AR Bank # 0384 assessed as fungal growth inhibition by double dilution method; assay type: functional; settings: Candidozyma auris; how it was run: as §1
[6] = tested on: Aspergillus fumigatus; assay: Antifungal activity against Aspergillus fumigatus NRRL 5109 assessed as fungal growth inhibition by double dilution method; assay type: functional
[7] = tested on: [Candida] auris; assay: Antifungal activity against Candida auris AR Bank # 384 assessed as fungal growth inhibition by double dilution method; assay type: functional; settings: Candidozyma auris; how it was run: as §1
[8] = tested on: J774.A1; assay: Cytotoxicity against J774A.1 cells assessed as reduction in cell viability at 31.3 microg/ml; assay type: toxicity, cell-based; settings: mouse, dose 31.3 µg/ml
How it was run: (§2)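 Cells in DMEM with 10% FBS and 1% Pen/Strep, seeded at 10,000 cells/well and held overnight at 37 °C, 5% CO2. Compounds added at final 31.3-0.12 µg/mL (0.05% DMSO vehicle) for 24 h. Resazurin then added for 6 h; fluorescence read at ex 560/em 590. Triton X-100 1% as positive control; values normalized to vehicle. Run in quadruplicate.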

[9] = tested on: Candida albicans; assay: Antifungal activity against itraconazole/fluconazole resistant Candida albicans ATCC MYA-1237 assessed as fungal growth inhibition by double dilution method; assay type: functional
How it was run: (§3)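 Broth microdilution after CLSI M27-A3/M38-A2 with minor modifications. A single colony was grown overnight in YPD at 35 °C with shaking at 200 rpm. Cells were mixed 1:1 with compound (final 0.06-31.3 µg/mL, from DMSO stocks) and incubated 48 h at 35 °C.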

[10] = tested on: Candida albicans; assay: Antifungal activity against itraconazole/fluconazole resistant Candida albicans ATCC 90819 assessed as fungal growth inhibition by double dilution method; assay type: functional; how it was run: as §3
[11] = tested on: [Candida] auris; assay: Antifungal activity against Candida auris AR Bank # 381 assessed as fungal growth inhibition by double dilution method; assay type: functional; settings: Candidozyma auris; how it was run: as §1
[12] = tested on: Saccharomyces cerevisiae; assay: Antifungal activity against Saccharomyces cerevisiae AR Bank # 399 assessed as fungal growth inhibition by double dilution method; assay type: functional; how it was run: as §1
[13] = tested on: Saccharomyces cerevisiae; assay: Antifungal activity against Saccharomyces cerevisiae AR Bank # 400 assessed as fungal growth inhibition by double dilution method; assay type: functional; how it was run: as §1
[14] = tested on: [Candida] auris; assay: Antifungal activity against Candida auris AR Bank # 385 assessed as fungal growth inhibition by double dilution method; assay type: functional; settings: Candidozyma auris; how it was run: as §1
[15] = tested on: [Candida] auris; assay: Antifungal activity against Candida auris AR Bank # 383 assessed as fungal growth inhibition by double dilution method; assay type: functional; settings: Candidozyma auris; how it was run: as §1
[16] = tested on: Nakaseomyces glabratus; assay: Antifungal activity against Candida glabrata ATCC 22019 assessed as fungal growth inhibition by double dilution method; assay type: functional; how it was run: as §1
[17] = tested on: [Candida] auris; assay: Antifungal activity against Candida auris AR Bank # 389 assessed as fungal growth inhibition by double dilution method; assay type: functional; settings: Candidozyma auris; how it was run: as §1
[18] = tested on: Nakaseomyces glabratus; assay: Antifungal activity against Candida glabrata ATCC 2001 assessed as fungal growth inhibition by double dilution method; assay type: functional; how it was run: as §1
[19] = tested on: Candida albicans; assay: Antifungal activity against Candida albicans ATCC 64124 assessed as fungal growth inhibition by double dilution method; assay type: functional; how it was run: as §3
[20] = tested on: [Candida] auris; assay: Antifungal activity against Candida auris AR Bank # 390 assessed as fungal growth inhibition by double dilution method; assay type: functional; settings: Candidozyma auris; how it was run: as §1
[21] = tested on: Aspergillus flavus; assay: Antifungal activity against Aspergillus flavus ATCC MYA-3631 assessed as fungal growth inhibition by double dilution method; assay type: functional
[22] = tested on: Candida albicans; assay: Antifungal activity against itraconazole/fluconazole susceptible Candida albicans ATCC MYA-2310 assessed as fungal growth inhibition by double dilution method; assay type: functional; how it was run: as §3
[23] = tested on: [Candida] auris; assay: Antifungal activity against Candida auris AR Bank # 388 assessed as fungal growth inhibition by double dilution method; assay type: functional; settings: Candidozyma auris; how it was run: as §1
[24] = tested on: Candida duobushaemulonii; assay: Antifungal activity against Candida duobushaemulonii AR Bank # 391 assessed as fungal growth inhibition by double dilution method; assay type: functional; settings: Candidozyma duobushaemuli; how it was run: as §1
[25] = tested on: HepG2; assay: Cytotoxicity against human HepG2 cells assessed as reduction in cell viability upto 31.3 microg/ml; assay type: toxicity, cell-based; settings: dose < 31.3 µg/ml; how it was run: as §2
[26] = tested on: Candida albicans; assay: Antifungal activity against itraconazole/fluconazole resistant Candida albicans ATCC MYA-1003 assessed as fungal growth inhibition by double dilution method; assay type: functional; how it was run: as §3
[27] = tested on: Pichia kudriavzevii; assay: Antifungal activity against Pichia kudriavzevii AR Bank # 397 assessed as fungal growth inhibition by double dilution method; assay type: functional; how it was run: as §1
[28] = tested on: [Candida] haemuloni; assay: Antifungal activity against Candida haemulonii AR Bank # 395 assessed as fungal growth inhibition by double dilution method; assay type: functional; settings: Candidozyma haemuli; how it was run: as §1
[29] = tested on: [Candida] auris; assay: Antifungal activity against Candida auris AR Bank # 386 assessed as fungal growth inhibition by double dilution method; assay type: functional; settings: Candidozyma auris; how it was run: as §1
[30] = tested on: Kodamaea ohmeri; assay: Antifungal activity against Kodamaea ohmeri AR Bank # 396 assessed as fungal growth inhibition by double dilution method; assay type: functional; how it was run: as §1
[31] = tested on: Cryptococcus neoformans; assay: Antifungal activity against Cryptococcus neoformans ATCC MYA-895 assessed as fungal growth inhibition by double dilution method; assay type: functional; how it was run: as §1
[32] = tested on: HEK293; assay: Cytotoxicity against human HEK-293 cells assessed as reduction in cell viability at 31.3 microg/ml; assay type: toxicity, cell-based; settings: dose 31.3 µg/ml; how it was run: as §2
[33] = tested on: Aspergillus terreus; assay: Antifungal activity against Aspergillus terreus ATCC MYA-3633 assessed as fungal growth inhibition by double dilution method; assay type: functional
[34] = tested on: Aspergillus fumigatus; assay: Antifungal activity against Aspergillus fumigatus NRRL 6113 assessed as fungal growth inhibition by double dilution method; assay type: functional
[35] = tested on: Candida albicans; assay: Antifungal activity against Candida albicans ATCC 10231 assessed as fungal growth inhibition by double dilution method; assay type: functional; how it was run: as §1
[36] = tested on: Aspergillus fumigatus; assay: Antifungal activity against Aspergillus fumigatus NRRL 163 assessed as fungal growth inhibition by double dilution method; assay type: functional
[37] = tested on: Candida duobushaemulonii; assay: Antifungal activity against Candida duobushaemulonii AR Bank # 394 assessed as fungal growth inhibition by double dilution method; assay type: functional; settings: Candidozyma duobushaemuli; how it was run: as §1
[38] = tested on: Candida albicans; assay: Antifungal activity against itraconazole/fluconazole susceptible Candida albicans ATCC MYA-2876 assessed as fungal growth inhibition by double dilution method; assay type: functional; how it was run: as §3
[39] = tested on: [Candida] auris; assay: Antifungal activity against Candida auris AR Bank # 387 assessed as fungal growth inhibition by double dilution method; assay type: functional; settings: Candidozyma auris; how it was run: as §1
[40] = tested on: [Candida] haemuloni; assay: Antifungal activity against Candida haemulonii AR Bank # 393 assessed as fungal growth inhibition by double dilution method; assay type: functional; settings: Candidozyma haemuli; how it was run: as §1
[41] = tested on: [Candida] auris; assay: Antifungal activity against Candida auris AR Bank # 382 assessed as fungal growth inhibition by double dilution method; assay type: functional; settings: Candidozyma auris; how it was run: as §1
[42] = tested on: Candida duobushaemulonii; assay: Antifungal activity against Candida duobushaemulonii AR Bank # 392 assessed as fungal growth inhibition by double dilution method; assay type: functional; settings: Candidozyma duobushaemuli; how it was run: as §1
[43] = tested on: [Candida] auris; assay: Antifungal activity against Candida auris AR Bank # 0390 assessed as fungal growth inhibition by double dilution method; assay type: functional; settings: Candidozyma auris; how it was run: as §1

O=C(NNc1ccc(F)cc1F)c1ccccn1 was tested, and the Activity [1] was “inactive”, the MIC [2] was 0.49 µg/mL (≈ 1.97 µM) and the MIC [3] was 0.49 µg/mL (≈ 1.97 µM). The MIC [4] was 1.95 µg/mL (≈ 7.82 µM), the MIC [5] was 0.49 µg/mL (≈ 1.97 µM) and the MIC [6] was 15.6 µg/mL (≈ 62.6 µM). For the same compound, the MIC [7] was 0.49 µg/mL (≈ 1.97 µM), the Activity [8] was “Non-Toxic” and the MIC [9] was 0.49 µg/mL (≈ 1.97 µM). It also gave an MIC [10] of 0.98 µg/mL (≈ 3.93 µM), an MIC [11] of 0.49 µg/mL (≈ 1.97 µM) and an MIC [12] of 0.49 µg/mL (≈ 1.97 µM). The MIC [13] was 0.49 µg/mL (≈ 1.97 µM), the MIC [14] was 0.49 µg/mL (≈ 1.97 µM) and the MIC [15] was 0.49 µg/mL (≈ 1.97 µM). For the same compound, the MIC [16] was 1.95 µg/mL (≈ 7.82 µM), the MIC [17] was 0.24 µg/mL (≈ 0.963 µM) and the MIC [18] was 0.98 µg/mL (≈ 3.93 µM). For the same compound, the MIC [19] was 1.95 µg/mL (≈ 7.82 µM), the MIC [20] was 0.12 µg/mL (≈ 0.482 µM) and the MIC [21] was 15.6 µg/mL (≈ 62.6 µM). It also gave an MIC [22] of 31.3 µg/mL (≈ 126 µM), an MIC [23] of 0.12 µg/mL (≈ 0.482 µM) and an MIC [24] of 0.12 µg/mL (≈ 0.482 µM). The Activity [25] was “Non-Toxic”, the MIC [26] was 0.49 µg/mL (≈ 1.97 µM) and the MIC [27] was ≤ 0.06 µg/mL. The MIC [28] was 0.24 µg/mL (≈ 0.963 µM), the MIC [29] was 0.49 µg/mL (≈ 1.97 µM) and the MIC [30] was 0.98 µg/mL (≈ 3.93 µM). The MIC [31] was 0.24 µg/mL (≈ 0.963 µM), the Activity [32] was “Non-Toxic” and the MIC [33] was 0.98 µg/mL (≈ 3.93 µM). The MIC [34] was 31.3 µg/mL (≈ 126 µM), the MIC [35] was 0.12 µg/mL (≈ 0.482 µM) and the MIC [36] was > 31.3 µg/mL. It also gave an MIC [37] of 3.9 µg/mL (≈ 15.6 µM), an MIC [38] of 0.98 µg/mL (≈ 3.93 µM) and an MIC [39] of 0.12 µg/mL (≈ 0.482 µM). It also gave an MIC [40] of 0.49 µg/mL (≈ 1.97 µM), an MIC [41] of 0.49 µg/mL (≈ 1.97 µM) and an MIC [42] of 0.49 µg/mL (≈ 1.97 µM). For the same compound, the MIC [43] was 0.12 µg/mL (≈ 0.482 µM).
